Results reported in ChEMBL document CHEMBL3232774, “Symmetric bis-chalcones as a new type of breast cancer resistance protein inhibitors with a mechanism different from that of chromones” (J Med Chem, 2014).

Tests used:
ABCG2 = target: T1, ABCG2 (Homo sapiens, UniProt Q9UNQ0); experiment: Inhibition of ABCG2 (unknown origin) transfected in HEK293 cells assessed as inhibition of mitoxantrone efflux at 5 uM after 30 mins by flow cytometry relative to control; type: cell-based; details: HEK293 cells transfected with ABCG2, probe mitoxantrone
T1 sequence (Q9UNQ0 whole entry): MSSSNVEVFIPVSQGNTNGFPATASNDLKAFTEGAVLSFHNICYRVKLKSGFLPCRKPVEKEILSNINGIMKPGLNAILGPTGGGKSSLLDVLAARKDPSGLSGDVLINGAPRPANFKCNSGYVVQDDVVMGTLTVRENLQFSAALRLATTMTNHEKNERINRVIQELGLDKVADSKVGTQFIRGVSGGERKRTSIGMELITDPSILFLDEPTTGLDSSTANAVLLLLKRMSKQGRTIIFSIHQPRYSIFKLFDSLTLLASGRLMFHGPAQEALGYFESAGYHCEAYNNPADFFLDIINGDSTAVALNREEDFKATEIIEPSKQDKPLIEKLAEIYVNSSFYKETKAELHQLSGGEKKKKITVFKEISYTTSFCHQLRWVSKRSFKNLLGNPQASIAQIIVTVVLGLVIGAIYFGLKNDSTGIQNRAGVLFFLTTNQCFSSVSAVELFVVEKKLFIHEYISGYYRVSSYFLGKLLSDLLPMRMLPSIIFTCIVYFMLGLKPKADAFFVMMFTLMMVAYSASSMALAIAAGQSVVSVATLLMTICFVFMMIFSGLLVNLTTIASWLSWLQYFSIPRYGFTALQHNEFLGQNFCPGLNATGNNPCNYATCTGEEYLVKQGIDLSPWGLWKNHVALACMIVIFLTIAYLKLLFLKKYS
Summary of the method: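 HEK293-ABCG2 cells (1.5 × 10⁵/well, grown 48 h) exposed to 5 μM mitoxantrone for 30 min at 37 °C with compound (increasing concentrations up to 10 μM); washed, trypsinized, FL4 flow cytometry, ≥10 000 events.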

[1] = target: T2, Broad substrate specificity ATP-binding cassette transporter ABCG2 (Homo sapiens, UniProt Q9UNQ0); experiment: Inhibition of ABCG2 (unknown origin) transfected in HEK293 cells assessed as inhibition of mitoxantrone efflux after 30 mins by flow cytometry relative to control; type: cell-based
T2 sequence (Q9UNQ0 whole entry): T1 sequence (Q9UNQ0 whole entry)

[2] = target: T2, Broad substrate specificity ATP-binding cassette transporter ABCG2; experiment: Inhibition of human ABCG2 transfected in Sf9 insect cells assessed as inhibition of basal ATPase activity in absence of substrate drug after 30 mins by colorimetry; details: sf9, 0.5 h
Summary of the method: (§1)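 Cholesterol-loaded membranes from Sf9 cells overexpressing human ABCG2 (0.5 mg/mL; 10 μg/sample) in 50 mM Tris-HCl, 50 mM NaCl, pH 8.0, with or without 0.33 mM orthovanadate, no transport substrate; started with 3.9 mM ATP-Mg, 30 min at 37 °C; stopped with SDS; phosphate released read with molybdate/ascorbic acid at 880 nm; vanadate-sensitive basal activity taken as 100%.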

[3] = target: T2, Broad substrate specificity ATP-binding cassette transporter ABCG2; experiment: Inhibition of ABCG2 (unknown origin) transfected in HEK293 cells assessed as inhibition of mitoxantrone efflux at 5 uM after 30 mins in presence of 0.1 uM (2E,2'E)-1,1'-(1,4-Phenylene)bis(3-(2,6-dimethoxyphenyl)-prop-2-en-1-one) by flow cytometry; type: cell-based
HEK293 [4] = experiment: Cytotoxicity against HEK293 cells overexpressing ABCG2 after 72 hrs by MTT assay; type: ADME, cell-based; details: Homo sapiens, HEK293, 72 h
Summary of the method: (§2)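 HEK293-ABCG2 and vector-control HEK293-pcDNA3.1 cells were seeded at 1 × 10⁴/well and grown 24 h, then exposed 72 h to mitoxantrone (0–25 nM). ABCG2 cells were also given bis-chalcone at 0.1 or 0.5 μM. MTT was added for 4 h, formazan dissolved in DMSO/ethanol (1:1) and read at 570 nm. IC50 = mitoxantrone concentration giving 50% survival.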

HEK293 [5] = experiment: Cytotoxicity against HEK293 cells after 72 hrs by MTT assay; type: cell-based; details: Homo sapiens, HEK293, 72 h; summary of the method: as §2
[6] = target: ATP-dependent translocase ABCB1 (Homo sapiens, UniProt P08183); experiment: Inhibition of ABCB1 (unknown origin) transfected in mouse NIH/3T3 cells assessed as inhibition of mitoxantrone efflux up to 10 uM after 30 mins by flow cytometry relative to control; type: cell-based; details: nih/3t3, 0.5 h
Summary of the method: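 NIH-3T3-ABCB1 cells (1.5 × 10⁵/well, 48 h, kept in 60 ng/mL colchicine) were given 5 μM mitoxantrone for 30 min at 37 °C with bis-chalcone at 1 or 10 μM. Fluorescence was read by FL4 flow cytometry, ≥10 000 events. Inhibition was expressed relative to parental NIH-3T3 cells, whose maximal accumulation was taken as complete inhibition.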

[7] = target: Multidrug resistance-associated protein 1 (Homo sapiens, UniProt P33527); experiment: Inhibition of ABCC1 (unknown origin) transfected in HEK293 cells assessed as inhibition of calcein-AM efflux up to 10 uM after 30 mins by flow cytometry relative to control; type: cell-based; details: hek293, 0.5 h
Summary of the method: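 HEK293-ABCC1 cells (2 × 10⁵/well, kept in 200 μg/mL hygromycin B) were exposed to 0.2 μM calcein-AM for 30 min at 37 °C with bis-chalcone at 1 or 10 μM. Calcein was read by FL1 flow cytometry, ≥10 000 events. Inhibition was expressed relative to HEK293/pcDNA5 cells, whose maximal accumulation equals complete inhibition.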

[8] = target: T2, Broad substrate specificity ATP-binding cassette transporter ABCG2; experiment: Inhibition of ABCG2 (unknown origin)-mediated mitoxantrone efflux transfected in HEK293 cells assessed as potentiation of mitoxantrone-induced cytotoxicity at 0.5 uM after 72 hrs by MTT assay; type: cell-based; details: hek293, 72 h; summary of the method: as §2
HEK293 [9] = experiment: Cytotoxicity against HEK293 cells overexpressing ABCG2 at 0.5 uM after 72 hrs by MTT assay; type: ADME, cell-based; details: human, hek293, 72 h; summary of the method: as §2
ABCG2 ATPase [10] = target: T3, ABCG2 ATPase (Homo sapiens, UniProt Q9UNQ0); experiment: (§3) Inhibition of human ABCG2 ATPase activity transfected in Sf9 insect cells using quercetin as substrate after 30 mins by colorimetry relative to control; details: human, Sf9 insect cells transfected with human ABCG2, probe quercetin; read-out: Imax
T3 sequence (Q9UNQ0 whole entry): T1 sequence (Q9UNQ0 whole entry)
Summary of the method: (§4)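 Vanadate-sensitive ATPase of cholesterol-loaded human ABCG2 Sf9 membranes (0.5 mg/mL; 10 μg/sample), 50 mM Tris-HCl/50 mM NaCl pH 8.0, with 2 μM quercetin. ATP-Mg 3.9 mM, 30 min, 37 °C. Phosphate measured colorimetrically at 880 nm. Coupled activity = total minus basal, taken as 100%. IC50 is the concentration giving 50% inhibition.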

[11] = target: T2, Broad substrate specificity ATP-binding cassette transporter ABCG2; experiment: as §3; summary of the method: as §4
ABCG2 ATPase [12] = target: T3, ABCG2 ATPase; experiment: Activation of human ABCG2 transfected in Sf9 insect cells assessed as stimulation of basal ATPase activity in absence of substrate drug after 30 mins by colorimetry; details: Sf9 insect cells transfected with human ABCG2, read-out: FC; summary of the method: as §1
[13] = test system: ATP-binding cassette sub-family G member 2 (Homo sapiens); experiment: Inhibition of ABCG2-mediated mitoxantrone efflux in mitoxantrone-selected human PANC1 cells overexpressing ABCG2; details: PANC-1

Sequence of Multidrug resistance-associated protein 1 (P33527 whole entry): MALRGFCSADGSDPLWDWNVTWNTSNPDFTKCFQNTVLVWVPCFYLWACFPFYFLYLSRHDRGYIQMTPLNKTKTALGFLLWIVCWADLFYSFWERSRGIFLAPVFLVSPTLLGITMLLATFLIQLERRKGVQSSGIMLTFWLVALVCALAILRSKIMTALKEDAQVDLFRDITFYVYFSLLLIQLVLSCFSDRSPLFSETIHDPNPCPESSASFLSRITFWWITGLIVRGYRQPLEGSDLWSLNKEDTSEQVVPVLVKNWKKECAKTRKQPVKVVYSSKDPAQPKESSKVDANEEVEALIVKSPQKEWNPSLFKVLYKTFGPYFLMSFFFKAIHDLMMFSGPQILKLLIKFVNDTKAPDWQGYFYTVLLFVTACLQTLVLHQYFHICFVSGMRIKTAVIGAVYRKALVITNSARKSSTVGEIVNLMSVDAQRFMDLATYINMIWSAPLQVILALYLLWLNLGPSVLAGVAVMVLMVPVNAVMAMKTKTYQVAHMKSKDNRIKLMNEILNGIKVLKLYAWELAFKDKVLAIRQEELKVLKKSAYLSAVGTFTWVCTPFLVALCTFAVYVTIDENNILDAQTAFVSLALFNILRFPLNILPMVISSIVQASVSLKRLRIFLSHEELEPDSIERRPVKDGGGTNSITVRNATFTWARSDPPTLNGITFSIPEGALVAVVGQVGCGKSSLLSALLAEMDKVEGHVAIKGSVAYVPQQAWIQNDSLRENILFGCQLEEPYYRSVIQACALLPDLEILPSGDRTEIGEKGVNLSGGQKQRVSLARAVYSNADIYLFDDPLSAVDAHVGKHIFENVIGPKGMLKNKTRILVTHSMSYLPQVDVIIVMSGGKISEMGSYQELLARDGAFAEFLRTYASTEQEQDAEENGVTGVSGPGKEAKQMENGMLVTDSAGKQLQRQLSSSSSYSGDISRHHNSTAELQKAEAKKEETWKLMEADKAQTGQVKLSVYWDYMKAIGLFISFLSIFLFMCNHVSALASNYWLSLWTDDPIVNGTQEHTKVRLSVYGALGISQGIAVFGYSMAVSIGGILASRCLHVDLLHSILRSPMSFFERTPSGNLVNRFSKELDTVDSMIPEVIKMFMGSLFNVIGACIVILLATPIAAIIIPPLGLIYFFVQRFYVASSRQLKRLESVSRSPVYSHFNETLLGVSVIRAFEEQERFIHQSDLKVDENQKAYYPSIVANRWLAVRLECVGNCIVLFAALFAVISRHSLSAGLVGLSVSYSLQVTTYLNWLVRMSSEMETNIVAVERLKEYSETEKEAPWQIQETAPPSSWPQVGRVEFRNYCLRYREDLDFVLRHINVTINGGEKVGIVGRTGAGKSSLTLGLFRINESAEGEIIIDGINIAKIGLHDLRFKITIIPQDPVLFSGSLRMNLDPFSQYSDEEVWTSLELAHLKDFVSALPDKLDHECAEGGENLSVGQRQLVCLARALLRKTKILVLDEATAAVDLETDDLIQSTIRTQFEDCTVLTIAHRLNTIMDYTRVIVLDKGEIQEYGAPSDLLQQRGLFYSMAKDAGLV
Sequence of ATP-dependent translocase ABCB1 (P08183 whole entry): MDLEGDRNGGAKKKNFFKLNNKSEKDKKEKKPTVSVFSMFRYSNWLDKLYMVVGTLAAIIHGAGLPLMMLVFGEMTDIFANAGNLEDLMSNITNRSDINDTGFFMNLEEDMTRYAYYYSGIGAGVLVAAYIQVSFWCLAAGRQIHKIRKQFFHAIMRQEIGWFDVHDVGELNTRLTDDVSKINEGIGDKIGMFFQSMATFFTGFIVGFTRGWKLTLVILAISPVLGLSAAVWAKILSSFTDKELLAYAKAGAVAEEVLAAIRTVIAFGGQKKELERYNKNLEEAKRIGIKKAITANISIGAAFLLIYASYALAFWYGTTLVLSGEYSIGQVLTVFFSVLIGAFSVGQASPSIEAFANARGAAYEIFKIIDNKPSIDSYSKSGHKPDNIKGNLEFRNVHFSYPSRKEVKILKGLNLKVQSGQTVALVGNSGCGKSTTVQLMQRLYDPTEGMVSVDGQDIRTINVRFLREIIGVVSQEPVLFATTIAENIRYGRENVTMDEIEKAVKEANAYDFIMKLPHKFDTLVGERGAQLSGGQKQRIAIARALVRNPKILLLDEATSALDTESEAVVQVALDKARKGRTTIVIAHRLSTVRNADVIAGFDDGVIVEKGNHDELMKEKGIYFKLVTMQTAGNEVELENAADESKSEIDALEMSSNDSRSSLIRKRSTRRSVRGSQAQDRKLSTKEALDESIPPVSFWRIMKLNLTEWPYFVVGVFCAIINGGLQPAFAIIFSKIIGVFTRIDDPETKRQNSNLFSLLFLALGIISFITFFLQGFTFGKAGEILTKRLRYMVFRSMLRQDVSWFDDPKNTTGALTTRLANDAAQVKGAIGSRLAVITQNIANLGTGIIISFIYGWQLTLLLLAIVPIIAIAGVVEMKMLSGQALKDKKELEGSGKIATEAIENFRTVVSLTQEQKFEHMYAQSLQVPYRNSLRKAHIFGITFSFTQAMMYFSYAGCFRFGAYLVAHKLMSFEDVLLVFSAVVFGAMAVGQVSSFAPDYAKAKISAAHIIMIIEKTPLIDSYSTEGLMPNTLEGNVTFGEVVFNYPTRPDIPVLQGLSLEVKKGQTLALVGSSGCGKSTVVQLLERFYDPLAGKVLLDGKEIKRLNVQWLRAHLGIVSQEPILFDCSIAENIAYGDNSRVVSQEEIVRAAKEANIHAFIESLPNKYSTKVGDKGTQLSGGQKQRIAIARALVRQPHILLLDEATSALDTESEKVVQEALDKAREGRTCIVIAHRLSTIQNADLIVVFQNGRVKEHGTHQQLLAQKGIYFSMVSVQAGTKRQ

| SMILES | inhibition at 0.5 h, 5 µM (ABCG2) [%] | EC50 [1] [nM] | other results |
| --- | --- | --- | --- |
| O=C(/C=C/c1ccc(/C=C/C(=O)c2ccc3c(c2)OCO3)cc1)c1ccc2c(c1)OCO2 | 19 |  |  |
| COc1ccc(/C=C/C(=O)c2ccc(C(=O)/C=C/c3ccc(OC)c(OC)c3OC)cc2)c(OC)c1OC | 86 | 1400 |  |
| O=C(O)c1ccc(C(=O)/C=C/c2ccc(/C=C/C(=O)c3ccc(C(=O)O)cc3)cc2)cc1 | 0 |  |  |
| COc1cc(OC)c(OC)cc1/C=C/C(=O)c1ccc(C(=O)/C=C/c2cc(OC)c(OC)cc2OC)cc1 | 96 | 300 |  |
| COc1cc(OC)c(C(=O)/C=C/c2ccc(/C=C/C(=O)c3cc(OC)c(OC)cc3OC)cc2)cc1OC | 41 |  |  |
| O=C(/C=C/c1ccc(/C=C/C(=O)c2cccc3ccccc23)cc1)c1cccc2ccccc12 | 23 |  |  |
| O=C(/C=C/c1ccc2nccnc2c1)c1ccc(C(=O)/C=C/c2ccc3nccnc3c2)cc1 | 18 |  |  |
| O=C(/C=C/c1ccc(/C=C/C(=O)c2ccc3ccccc3c2)cc1)c1ccc2ccccc2c1 | 45 |  |  |
| COc1ccc(OC)c(C(=O)/C=C/c2ccc(/C=C/C(=O)c3cc(OC)ccc3OC)cc2)c1 | 74 | 1300 |  |
| COc1cc(/C=C/C(=O)c2ccc(C(=O)/C=C/c3ccc(O)c(OC)c3)cc2)ccc1O | 0 |  |  |
| COc1ccc2[nH]cc(CCNC(=O)c3cc(=O)c4c(OCc5ccc(Br)cc5)cccc4o3)c2c1 |  | 94 | inhibition (INH) [2]: Active; EC50 [3]: 31 nM |
| COc1cc(/C=C/C(=O)c2ccc(C(=O)/C=C/c3cc(OC)c(OC)c(OC)c3)cc2)cc(OC)c1OC | 43 |  |  |
| CN(C)c1ccc(/C=C/C(=O)c2ccc(C(=O)/C=C/c3ccc(N(C)C)c4ccccc34)cc2)c2ccccc12 | 17 |  |  |
| COc1ccc(OC)c(/C=C/C(=O)c2ccc(C(=O)/C=C/c3cc(OC)ccc3OC)cc2)c1 | 96 | 700 |  |
| COc1ccc(C(=O)/C=C/c2ccc(/C=C/C(=O)c3ccc(OC)cc3)cc2)cc1 | 27 |  |  |
| O=C(/C=C/c1ccc2c(c1)OCO2)c1ccc(C(=O)/C=C/c2ccc3c(c2)OCO3)cc1 | 11 |  |  |
| COc1ccc(/C=C/C(=O)c2ccc(C(=O)/C=C/c3ccc(OC)c(OC)c3)cc2)cc1OC | 63 | 2100 |  |

| SMILES | inhibition at 0.5 h, 5 µM (ABCG2) [%] | EC50 [1] [nM] | other results |
| --- | --- | --- | --- |
| COc1cc(OC)c(/C=C/C(=O)c2ccc(C(=O)/C=C/c3c(OC)cc(OC)cc3OC)cc2)c(OC)c1 | 92 | 400 |  |
| COc1ccc(C(=O)/C=C/c2ccc(/C=C/C(=O)c3ccc(OC)cc3OC)cc2)c(OC)c1 | 86 | 900 |  |
| COc1ccc(C(=O)/C=C/c2ccc(/C=C/C(=O)c3ccc(OC)c(OC)c3)cc2)cc1OC | 97 | 800 |  |
| COc1ccc(/C=C/C(=O)c2ccc(C(=O)/C=C/c3ccc(OC)cc3)cc2)cc1 | 18 |  |  |
| COc1cc(C(=O)/C=C/c2ccc(/C=C/C(=O)c3ccc(O)c(OC)c3)cc2)ccc1O | 28 |  |  |
| O=C(/C=C/c1cccc2ccccc12)c1ccc(C(=O)/C=C/c2cccc3ccccc23)cc1 | 13 |  |  |
| O=C(/C=C/c1ccc2ccccc2c1)c1ccc(C(=O)/C=C/c2ccc3ccccc3c2)cc1 | 7 |  |  |
| O=C1c2c(O)ccc(O)c2C(=O)c2c(NCCNCCO)ccc(NCCNCCO)c21 [MITOXANTRONE] |  |  | IC50 (HEK293 [4]): 26.6 nM; IC50 (HEK293 [5]): 10 nM |
| COc1ccccc1C(=O)/C=C/c1ccc(/C=C/C(=O)c2ccccc2OC)cc1 | 95 | 1100 |  |
| O=C(O)c1ccc(/C=C/C(=O)c2ccc(C(=O)/C=C/c3ccc(C(=O)O)cc3)cc2)cc1 | 2 |  |  |
| CN(C)c1ccc(/C=C/C(=O)c2ccc(C(=O)/C=C/c3ccc(N(C)C)cc3)cc2)cc1 | 34 |  |  |
| O=C(/C=C/c1ccccc1)c1ccc(C(=O)/C=C/c2ccccc2)cc1 | 13 |  |  |
| COc1cc(C(=O)/C=C/c2ccc(/C=C/C(=O)c3cc(OC)c(OC)c(OC)c3)cc2)cc(OC)c1OC | 73 | 1100 |  |
| O=C(/C=C/c1ccc(/C=C/C(=O)c2ccccc2)cc1)c1ccccc1 | 25 |  |  |
| COc1cc(OC)c(C(=O)/C=C/c2ccc(/C=C/C(=O)c3c(OC)cc(OC)cc3OC)cc2)c(OC)c1 | 66 | 1800 |  |
| COc1cc(OC)cc(C(=O)/C=C/c2ccc(/C=C/C(=O)c3cc(OC)cc(OC)c3)cc2)c1 | 78 | 500 | inhibition (INH) [6]: Not Active; inhibition (INH) [7]: Not Active; inhibition (INH) [8]: Active; Activity (HEK293 [9]): Non-toxic; inhibition (INH) [2]: Not Active; Emax at 0.5 h (ABCG2 ATPase [10]): 72%; IC50 [11]: 270 nM; fold induction at 0.5 h (ABCG2 ATPase [12]): 1.8; EC50 [13]: 210 nM |
| COc1cccc(C(=O)/C=C/c2ccc(/C=C/C(=O)c3cccc(OC)c3)cc2)c1 | 73 | 2300 |  |
